Assay results: ChEMBL document CHEMBL1833907, “Triterpenoid constituents from the roots of Paeonia rockii ssp. rockii” (J Nat Prod, 2011)
Active and inactive are the calls of the source. The rule behind the calls is not given here.

Experiments:
Type in all cases: functional, cell-based
M14 [1] = experiment: Cytotoxicity against human M14 cells after 48 hrs by MTT assay; settings: M14, 48 h
In short: (§1)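 M-14 melanoma cells grown in DMEM with 2 mM L-glutamine, 10% heat-inactivated FBS and 1% penicillin/streptomycin, used for at most 10 passages. Cells were seeded at 3 × 10^3 per well, given serial dilutions (1–50 μM) and incubated 48 h at 37 °C in humidified 5% CO2. Viability was read by MTT at 620 nm.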

M14 [2] = experiment: Cytotoxicity against human M14 cells at 1 to 50 uM after 48 hrs by MTT assay; in short: as §1
M14 [3] = experiment: Induction of apoptosis in human M14 cells assessed as activation of caspase-3 at 50 uM after 8 to 24 hrs by Western blot analysis
M14 [4] = experiment: Induction of apoptosis in human M14 cells assessed as activation of caspase-3 at 50 uM after 24 hrs by Western blot analysis presence of polycaspase inhibitor z-VAD-fmk
M14 [5] = experiment: Induction of apoptosis in human M14 cells assessed as increase in hypodiploid cells up to 25 uM after 24 hrs using propidium iodide staining by flow cytometry
In short: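 M-14 cells were treated with 1–50 μM for 24 h, then collected and stained with propidium iodide. The percentage of hypodiploid (apoptotic) nuclei was measured by flow cytometry against untreated controls. Values are means ± SEM of three experiments run in triplicate.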

M14 [6] = experiment: Induction of apoptosis in human M14 cells assessed as increase in hypodiploid cells after 24 hrs using propidium iodide staining by flow cytometry
In short: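 M-14 melanoma cells (DMEM, 2 mM L-glutamine, 10% heat-inactivated FBS, 1% penicillin/streptomycin, 37 °C, humidified 5% CO2, ≤10 passages) incubated 24 h with serial dilutions of compounds (1–50 μM). Nuclei stained with propidium iodide and analysed by flow cytometry. Apoptosis is taken as the percentage of hypodiploid nuclei versus untreated control. Three experiments, each in triplicate, means ± SEM.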

SMILES | IC50 (M14 [1]) [µM] | Activity (M14 [2]) | further results
COc1cc2c(cc1O)[C@H](CO)[C@H](c1ccc(CCCO)c(OC)c1)O2 [LAWSONICIN] | 100 | – | –
CC1(C)[C@@H](O)CC[C@]2(C)[C@H]3C=CC4=C(O)C(=O)C(=O)[C@@]4(C)[C@]3(C)CC[C@@H]12 | – | inactive | –
CC1(C)CC[C@]2(C(=O)O)CC[C@]3(C)C(=CC[C@@H]4[C@@]5(C)CC[C@H](O)[C@@](C)(CO)[C@@H]5CC[C@]43C)[C@@H]2C1 [HEDERAGENIN] | 58 | – | Activity (M14 [3]): Active; Activity (M14 [4]): inactive; Activity (M14 [5]): Active
C[C@@]12C[C@@]3(O)O[C@@H](O1)[C@]1(COC(=O)c4ccccc4)[C@@H]3C[C@]12O[C@@H]1O[C@H](COC(=O)c2ccccc2)[C@@H](O)[C@H](O)[C@H]1O | – | inactive | –
C[C@@]12CC(=O)[C@H]3C[C@]1(O)O[C@H](O2)[C@@H]3COC(=O)c1ccccc1 | – | inactive | –
C=C1CC[C@]2(C(=O)O)CC[C@]3(C)C(=CC[C@@H]4[C@@]5(C)CC[C@H](O)C(C)(C)[C@@H]5CC[C@]43C)[C@@H]2C1 | – | inactive | –
O=C(O)c1ccccc1 | – | inactive | –
CC1(C)CC[C@]2(C(=O)O)CC[C@]3(C)C(=CC[C@@H]4[C@@]5(C)CC[C@H](O)C(C)(C)[C@@H]5CC[C@]43C)[C@@H]2C1 [OLEANOLIC_ACID] | 82 | – | Activity (M14 [3]): Active; Activity (M14 [4]): inactive; Activity (M14 [5]): Active
C=C(C)[C@@H]1CC[C@]2(C(=O)O)CC[C@]3(C)[C@H](CC[C@@H]4[C@@]5(C)CC[C@H](O)[C@@](C)(CO)[C@@H]5CC[C@]43C)[C@@H]12 | 50 | – | –
C=C1CC[C@@]23CC[C@]4(C)[C@@](OC2=O)([C@@H]3C1)[C@H]1O[C@H]1[C@@H]1[C@@]2(C)CC[C@H](O)[C@@](O)(CO)[C@@H]2CC[C@]14C | – | inactive | –
C=C(C)[C@@H]1CC[C@]2(C(=O)O)CC[C@]3(C)[C@H](CC[C@@H]4[C@@]5(C)CC[C@H](O)C(C)(C)[C@@H]5CC[C@]43C)[C@@H]12 [BETULINIC ACID] | 50 | – | Activity (M14 [6]): Dose-dependent effect; Activity (M14 [3]): Active; Activity (M14 [4]): inactive
COc1ccc(C(C)=O)c(O)c1 | – | inactive | –
C=C1CC[C@]2(C(=O)O)CC[C@]3(C)C(=CC[C@@H]4[C@@]5(C)CC[C@H](O)[C@](C)(O)[C@@H]5CC[C@]43C)[C@@H]2C1 | – | inactive | –
